Bioassay records deposited in PubChem BioAssay by Broad Institute.
INS-1E GSIS act: primary screen for activators of insulin secretion dependent on glucose, INS-1E cells, GLuc reporter luminescence; activation, % at 16.6 µM; actives 0.61% (n = 370,000); INS-1E GLuc reporter insulin secretion, 2-3 h;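 active = lowest replicate activation of at least 40%, so every replicate reaches that level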
RAD54 inh: inhibitors of human RAD54 branch migration | RAD54 Holliday junction branch migration, FAM/BHQ fluorescence | inhibition, % at 10.4 µM | actives 0.14% (n = 360,000);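 active = mean normalized replicate activity at least 40 and at least half of replicates scoring 40 or more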;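 also: inhibitors cause a drop in the FAM fluorescence signal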
MLL AF4-AF9 inh: inhibitors of human MLL-AF4/AF9 interaction. AID 651704. actives 0.47% (n = 350,000). AlphaScreen, biotin-AF4 peptide binding to FLAG-AF9. inhibition, % at 10 µM;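 active = every replicate reaching a set inhibition limit, whatever the replicate mean, cut at about 25% in these data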
S100A4 inh HTS: blocks human S100A4 binding to myosin IIA peptide. S100A4/TAMRA-MyoIIA peptide fluorescence polarization. P26447. actives 0.14% (n = 360,000). inhibition, % at 10.7 µM. AID 652163;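 active = mean inhibition of at least 70% across replicates, with every replicate also reaching that level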
Target sequence (P26447 whole entry, looked up): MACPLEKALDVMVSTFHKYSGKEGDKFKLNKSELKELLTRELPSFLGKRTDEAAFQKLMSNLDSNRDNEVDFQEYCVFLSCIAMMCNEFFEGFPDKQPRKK
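assay system = human S100A4 monomer with TAMRA-labelled myosin IIA peptide | also added = labelled myosin peptide probe, 5 nM | incubation = 5 min between mix addition and reading | control set = DMSO and TFP controls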
RAD52 anneal inh: inhibitors of human RAD52 DNA annealing; P43351; recombinant RAD52 DNA annealing, FRET fluorescence; inhibition, % at 18.7 µM; actives 0.46% (n = 360,000);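 active = every replicate showing at least 50% inhibition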
Target sequence (P43351 whole entry, looked up): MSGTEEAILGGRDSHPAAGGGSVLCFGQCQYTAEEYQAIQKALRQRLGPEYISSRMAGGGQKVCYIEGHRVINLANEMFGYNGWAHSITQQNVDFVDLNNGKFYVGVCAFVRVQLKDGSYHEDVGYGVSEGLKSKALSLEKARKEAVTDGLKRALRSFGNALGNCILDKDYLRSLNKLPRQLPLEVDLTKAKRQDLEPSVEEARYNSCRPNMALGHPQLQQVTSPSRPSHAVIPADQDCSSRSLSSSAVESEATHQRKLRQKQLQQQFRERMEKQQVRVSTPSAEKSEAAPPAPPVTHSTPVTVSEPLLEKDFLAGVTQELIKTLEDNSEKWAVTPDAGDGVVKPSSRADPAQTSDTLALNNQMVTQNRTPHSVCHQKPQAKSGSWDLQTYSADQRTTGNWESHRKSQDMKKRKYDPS
Each line names hits and unclear results; the compound was inactive in the other large screens; ! = not confirmed by another sample. Most compounds without a hit are left out; they make up all but 1.3% or so of the library.

Cc1ccc2oc(=O)c3cc(C(=O)NCCCN4CC(C)CC(C)C4)sc3c2c1 (centres undefined)	none (no result: INS-1E GSIS act)
CC(Oc1ccc2c3c(c(=O)oc2c1)CCCC3)C(=O)NCc1cccnc1 (centres undefined)	INS-1E GSIS act 48
COc1ccccc1C(=O)COC(=O)CN1C(=O)NC2(CCCC2)C1=O	S100A4 inh HTS 93 (no result: RAD54 inh)
CCOc1ccc(NC(=O)c2cc(S(=O)(=O)N3CCOCC3)cs2)cc1	none
CCOc1ccc(-c2cc(N)n(S(=O)(=O)c3ccc(OC)c(OC)c3)n2)cc1	MLL AF4-AF9 inh 44
O=C(C[n+]1ccc(CCSc2ccc(F)cc2)cc1)c1ccccc1	RAD54 inh 87 (no result: INS-1E GSIS act, MLL AF4-AF9 inh, S100A4 inh HTS, RAD52 anneal inh)
Cc1cccc(-c2n[nH]c(S(C)(=O)=O)c2C#N)c1	MLL AF4-AF9 inh 97 (no result: RAD54 inh)
Nc1cc(-c2ccncc2)c[nH]c1=O	S100A4 inh HTS 152! (no result: INS-1E GSIS act)
O=C(O)C[C@H]1C=C[C@@H](NC(=O)Nc2cc(F)ccc2F)[C@H](CO)O1	none
C[C@@H](NC(=O)C[C@@H]1C=C[C@@H](NC(=O)C2CC2)[C@H](CO)O1)c1ccccc1	none
Cc1ccc(S(=O)(=O)Nc2ccc3c(c2)C(=O)N([C@H](C)CO)C[C@@H](C)[C@@H](CN(C)S(=O)(=O)c2cccs2)O3)cc1	none
C[C@H]1CCCCO[C@@H](CN(C)Cc2ccc(C(=O)O)cc2)[C@@H](C)CN([C@@H](C)CO)C(=O)c2cc(NC(=O)c3ccncc3)ccc2O1	RAD52 anneal inh 106
Cc1noc(C)c1S(=O)(=O)N(C)C[C@@H]1Oc2ccc(NS(=O)(=O)c3cccs3)cc2CC(=O)N([C@@H](C)CO)C[C@@H]1C	none
O=C(C[C@H]1CC[C@@H](NS(=O)(=O)c2ccc(F)cc2)[C@H](CO)O1)NCc1ccccc1F	none (no result: RAD54 inh)
C=CCN=c1scc(-c2ccc(F)cc2)n1/N=C/c1ccccn1	none (no result: RAD54 inh)
C[C@H](CO)N1C[C@H](C)[C@H](CN(C)C(=O)C2CCOCC2)Oc2ncc(C#CCc3ccccc3)cc2C1=O	none
C[C@@H]1CCCCO[C@@H](CN(C)Cc2ccc3c(c2)OCO3)[C@@H](C)CN([C@@H](C)CO)C(=O)c2cc(NC(=O)c3ccccc3)ccc2O1	none
Cc1ccc(C(=O)C[n+]2ccc3ccccc3c2)cc1	none (no result: RAD54 inh)
Cc1ccc2nc(NCCO)nc(-c3ccccc3)c2c1	none (no result: INS-1E GSIS act, MLL AF4-AF9 inh, S100A4 inh HTS, RAD52 anneal inh)
COc1cccc(N2C(C(C)=O)=NN(c3ccccc3)C2c2ccc(N3CCOCC3)cc2)c1 (centres undefined)	none (no result: MLL AF4-AF9 inh, S100A4 inh HTS, RAD52 anneal inh)
N=C1/C(=C/c2cccn2Cc2ccc(Cl)cc2)C(=O)N=C2SC=CN12	INS-1E GSIS act 148 (no result: RAD54 inh, MLL AF4-AF9 inh, S100A4 inh HTS, RAD52 anneal inh)
Fc1ccc(N2CCN(C3=Nc4cccc5cccc3c45)CC2)cc1	MLL AF4-AF9 inh 32 (no result: RAD54 inh)
Cc1ccc(S(=O)(=O)Nc2cccc3c2O[C@H](CN(C)Cc2ccc(Oc4ccccc4)cc2)[C@@H](C)CN([C@H](C)CO)C3=O)cc1	none
CC#C[C@]1(O)CC[C@H]2[C@@H]3CCC4=CC(=O)CCC4=C3[C@@H](c3ccc(N(C)C)cc3)C[C@@]21C	MLL AF4-AF9 inh 33 (no result: INS-1E GSIS act)
C[C@H](CO)N1C[C@H](C)[C@@H](CN(C)Cc2ccccc2)OCCCC[C@H](C)Oc2ccc(NS(=O)(=O)c3ccc(F)cc3)cc2C1=O	none
COc1ccc(/C(C)=N/NC(=O)Cn2nc([N+](=O)[O-])cc2C)cc1	INS-1E GSIS act 51 (no result: RAD54 inh, MLL AF4-AF9 inh)
Oc1cccc2cc(Nc3ccccc3)cnc12	MLL AF4-AF9 inh 30
CC(C)NC(=O)Nc1ccc2c(c1)C(=O)N([C@@H](C)CO)C[C@H](C)[C@H](CN(C)C(=O)c1ccncc1)OCCCC[C@H](C)O2	S100A4 inh HTS 96
CNC[C@@H]1OCCCC[C@H](C)Oc2ccc(NS(=O)(=O)c3cccs3)cc2C(=O)N([C@@H](C)CO)C[C@@H]1C	none
CN1CCN(C(=O)c2cccc(-c3cnc4cnc(-c5ccccc5Oc5ccccc5)cn34)c2)CC1	INS-1E GSIS act 42
CC1(c2nnc(-c3ccncc3)o2)CC(c2ccc(F)cc2)=NO1 (centres undefined)	MLL AF4-AF9 inh 34
CCOC(=O)c1oc2ccccc2c1NC(=O)c1ccco1	INS-1E GSIS act 49
C[C@H]1CN([C@@H](C)CO)C(=O)Cc2cc(NS(=O)(=O)c3ccc(Cl)cc3)ccc2O[C@H]1CN(C)C(=O)Nc1ccc2c(c1)OCO2	none (no result: RAD54 inh, MLL AF4-AF9 inh, S100A4 inh HTS, RAD52 anneal inh)
O=C(C[C@@H]1CC[C@H]2[C@@H](COC[C@H](O)CN2S(=O)(=O)c2ccc(F)cc2)O1)NCC1CCCCC1	MLL AF4-AF9 inh 36, RAD52 anneal inh 89
C/C=C/c1ccc([C@@H]2[C@H](CO)N(C(=O)C3CC3)C23CN(S(=O)(=O)CC)C3)cc1	none (no result: RAD54 inh)
Cc1cccc(-c2ccc([C@@H]3[C@H](CO)N4CCCCN(C(=O)NC(C)C)C[C@@H]34)cc2)c1	none
C[C@H](CO)N1C[C@H](C)[C@@H](CN(C)S(=O)(=O)c2cccs2)OCCCC[C@H](C)Oc2ccc(NS(C)(=O)=O)cc2C1=O	S100A4 inh HTS 106
CCN(CC)CCOC(=O)c1c(C)oc2ccc(O)cc12	none (no result: INS-1E GSIS act, MLL AF4-AF9 inh, S100A4 inh HTS, RAD52 anneal inh)
OCCNc1nc(-c2ccccc2)c2cc(Cl)ccc2n1	INS-1E GSIS act 48
Cc1ccccc1OCC(=O)Nc1ccc(S(=O)(=O)N2CCCC2)cc1	S100A4 inh HTS 114
Cc1ccc(C(=O)Oc2ccc(-c3nccc(-c4ccccn4)n3)cc2)cc1	INS-1E GSIS act 56 (no result: MLL AF4-AF9 inh, S100A4 inh HTS, RAD52 anneal inh)
O=C(C[C@@H]1CC[C@@H](NC(=O)Nc2cc(F)ccc2F)[C@H](CO)O1)Nc1ccc(-c2ccccc2)cc1	none
CN(C)C(=O)[C@H]1[C@H](CO)[C@H]2Cn3c(cccc3=O)[C@@H]1N2C(=O)c1ccccc1	S100A4 inh HTS 126
O=C(Nc1ccc(S(=O)(=O)N2CCCCC2)cc1)C1CC(=O)N(Cc2ccccc2)C1 (centres undefined)	S100A4 inh HTS active
Cc1ccccc1S(=O)(=O)N1C[C@@H](O)COC[C@H]2O[C@H](CC(=O)NCCc3ccccc3)CC[C@@H]21	RAD52 anneal inh 72
Cc1ccc(S(=O)(=O)Nc2ccc3c(c2)C(=O)N([C@@H](C)CO)C[C@H](C)[C@@H](CN(C)S(=O)(=O)c2cn(C)cn2)O3)cc1	none
COC(=O)C[C@@H]1OC[C@H](C(C)C)N1S(=O)(=O)c1ccc(C)cc1	INS-1E GSIS act 44 (no result: RAD54 inh, MLL AF4-AF9 inh)
Nc1ccc(-c2nc3ccccc3[nH]2)cc1	none
